# Test results as given in ChEMBL document CHEMBL1123913, “Discovery and anticonvulsant activity of the potent metabolic inhibitor 4-amino-N-(2,6-dimethylphenyl)-3,5-dimethylbenzamide” (1987).
# Active and inactive are the calls of the source. The rule behind the calls is not given here.
# Experiments:
# Mus musculus [1] = experiment: Antagonistic activity against MES (Maximal Electroshock)-induced seizures after oral administration to mice; format: functional
# How it was run: (§1)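 Fasted (90 min) mice dosed orally with a range of doses as suspension in 5% acacia/water. Electroshock 40 mA, 0.1 s, ac, via corneal electrodes at the time of peak effect, using at least four doses, 12 mice per dose. ED50 for prevention of tonic-extensor convulsions by Litchfield–Wilcoxon, with 95% confidence limits.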
# Mus musculus [2] = experiment: Plasma concentration was determined after 120 min of oral administration in mice; format: functional, organism-based
# How it was run: (§2)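 Three groups of two mice dosed orally at 1.7, 3.5 or 5.6 mg/kg, suspended in 5% acacia. Blood taken by cardiac puncture under methoxyfluorane into heparin, plasma stored at −30 °C. Parent and N-acetyl metabolite measured by C18 HPLC with absorbance detection against plasma standards of 50–2000 ng/mL. Detection limit 25 ng/mL. Mean ± SEM.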
# Mus musculus [3] = experiment: Time taken for peak anticonvulsant effect(TPE) was measured by oral administration to mice; format: functional
# How it was run: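 Fasted mice, four per group, given a range of oral doses in 5% acacia/water. Challenged with corneal electroshock (40 mA, 0.1 s, ac) at 0.5, 1, 2, 3 and 4 h after dosing to find the time of peak anticonvulsant effect.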
# Mus musculus [4] = experiment: Plasma concentration was determined after 60 min of oral administration in mice; format: functional, organism-based; how it was run: as §2
# Mus musculus [5] = experiment: Plasma concentration was determined after 30 min of oral administration in mice; format: functional, organism-based; how it was run: as §2
# Mus musculus [6] = species: Mus musculus; experiment: Ataxia or neurological deficit was measured as horizontal screen test(HS) in mice; format: functional
# How it was run: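 Male CF1 mice (20–25 g), fasted 90 min, given oral doses as suspension in 5% acacia/water, then placed on a 13 cm × 13 cm wire screen. Retested at the time of peak effect with at least four doses and 12 mice per dose. ED50 by Litchfield–Wilcoxon, with 95% confidence limits.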
# Mus musculus [7] = experiment: Antagonistic activity against MES(Maximal Electroshock)-induced seizures after oral administration to mice; format: functional; how it was run: as §1
# [8] = Protective index (HS ED50/MES ED50) after oral administration in mice; format: functional
# How it was run: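 Ratio of the horizontal-screen ED50 to the MES ED50. Both come from oral dosing of fasted mice in 5% acacia/water at the time of peak effect and are calculated by Litchfield–Wilcoxon.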
# Mus musculus [9] = experiment: Effect on Hexobarbitol-Induced sleeping time in mice at a dose of 3.2 mg/kg peroral administration; format: functional; details: route oral
# How it was run: (§3)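 Groups of 10 fasted mice dosed orally in 5% acacia/water. Hexobarbital 100 mg/kg ip, solubilized with stoichiometric NaOH, given 0.5 h later. Sleeping time is loss of righting reflex, to the nearest minute. Reported as mean ± SEM and percent increase over hexobarbital control.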
# Mus musculus [10] = experiment: Plasma concentration was determined after 360 min of oral administration in mice; format: functional, organism-based; how it was run: as §2
# Mus musculus [11] = experiment: Effect on Hexobarbitol-Induced sleeping time in mice at a dose of 12.8 mg/kg peroral administration; format: functional; details: route oral; how it was run: as §3
# Mus musculus [12] = experiment: Effect on Hexobarbitol-Induced sleeping time in mice at a dose of 6.4 mg/kg peroral administration; format: functional; details: route oral; how it was run: as §3
# Mus musculus [13] = experiment: Effect on Hexobarbitol-Induced sleeping time in mice at a dose of 0 mg/kg peroral administration; format: functional; details: route oral; how it was run: as §3
# Mus musculus [14] = experiment: Effect on Hexobarbitol-Induced sleeping time in mice at a dose of 1.6 mg/kg peroral administration; format: functional; details: route oral; how it was run: as §3
# Mus musculus [15] = experiment: Plasma concentration was determined after 240 min of oral administration in mice; format: functional, organism-based; how it was run: as §2
# Mus musculus [16] = experiment: Ataxia or neurological deficit was measured as horizontal screen test(HS) in mice at a dose of 160 mg/kg; NA means Not active; format: functional, organism-based; parameters: dose 160 mg/kg
# Mus musculus [17] = experiment: Ataxia or neurological deficit was measured as horizontal screen test(HS) in mice at the highest dose of 300 mg/kg; NA means Not active; format: functional, organism-based; parameters: dose 300 mg/kg
# Mus musculus [18] = experiment: Antagonistic activity against MES-induced seizures after oral administration to mice; format: functional; how it was run: as §1
# Mus musculus [19] = experiment: Effect on Hexobarbitol-Induced sleeping time in mice at a dose of 7.6 mg/kg peroral administration; format: functional; details: route oral
# How it was run: (§4)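 Groups of 10 fasted mice dosed orally in 5% acacia/water. Hexobarbital 100 mg/kg ip, solubilized with stoichiometric NaOH, given 1.0 h later. Duration of loss of righting reflex to the nearest minute. Mean ± SEM, percent increase over hexobarbital control, p < 0.05 significance.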
# Mus musculus [20] = experiment: Effect on Hexobarbitol-Induced sleeping time in mice at a dose of 15.2 mg/kg peroral administration; format: functional; details: route oral; how it was run: as §4
# Mus musculus [21] = experiment: Effect on Hexobarbitol-Induced sleeping time in mice at a dose of 30.4 mg/kg peroral administration; format: functional; details: route oral; how it was run: as §4
# Mus musculus [22] = experiment: Effect on Hexobarbitol-Induced sleeping time in mice at a dose of 3.8 mg/kg peroral administration; format: functional; details: route oral; how it was run: as §4
Structure (SMILES),ED50 (Mus musculus [1]),Concentration (Mus musculus [2]),TPE (Mus musculus [3]),Concentration (Mus musculus [4]),Concentration (Mus musculus [5]),ED50 (Mus musculus [6]),further results
CC(=O)Nc1ccc(C(=O)Nc2c(C)cccc2C)cc1C,4.5 mg/kg,91 ng/mL,1 h,97 ng/mL,79 ng/mL,56 mg/kg,–
Cc1cc(C(=O)Nc2c(C)cccc2C)cc(C)c1N,–,1060 ng/mL,1 h,1160 ng/mL,1480 ng/mL,64 mg/kg,ED50 (Mus musculus [7]): 5.6 mg/kg
Cc1cccc(C)c1NC(=O)c1ccc(N)cc1 [AMELTOLIDE],1.7 mg/kg,656 ng/mL,0.5 h,893 ng/mL,1090 ng/mL,23 mg/kg,PI [8]: 13; Sleeping time (Mus musculus [9]): 69.3 min; Concentration (Mus musculus [10]): 299 ng/mL; Sleeping time (Mus musculus [11]): 76.4 min; Sleeping time (Mus musculus [12]): 75 min; Sleeping time (Mus musculus [13]): 59.6 min; Sleeping time (Mus musculus [14]): 67.9 min; Concentration (Mus musculus [15]): 394 ng/mL
CC(=O)Nc1c(C)cc(C(=O)Nc2c(C)cccc2C)cc1C,170 mg/kg,–,2 h,–,–,–,ED50 (Mus musculus [16]): inactive
CC(=O)Nc1ccc(C(=O)Nc2c(C)cccc2C)cc1,3.8 mg/kg,545 ng/mL,2 h,587 ng/mL,412 ng/mL,–,ED50 (Mus musculus [17]): inactive; Concentration (Mus musculus [10]): 225 ng/mL; Concentration (Mus musculus [15]): 425 ng/mL
O=C1NC(=O)C(c2ccccc2)(c2ccccc2)N1 [PHENYTOIN],9.4 mg/kg,–,1 h,–,–,210 mg/kg,–
Cc1cc(C(=O)Nc2c(C)cccc2C)ccc1N,–,–,1 h,–,–,84 mg/kg,ED50 (Mus musculus [18]): 3.5 mg/kg; Sleeping time (Mus musculus [19]): 97.9 min; Sleeping time (Mus musculus [20]): 85.5 min; Sleeping time (Mus musculus [21]): 133.8 min; Sleeping time (Mus musculus [13]): 66.4 min; Sleeping time (Mus musculus [22]): 85.6 min
